The target in data set [1] is equine serum-derived BuChE (eqBuChE) (Equus caballus, UniProt P81908). The data set can be described thus: Cholinesterase inhibition assay, BuChE. The format is biochemical, horse. The following applies: read-out: BuChE inhibitory activity inhibition (%).
The target in data set [2] is electric eel-derived AChE (eeAChE) (Electrophorus electricus, UniProt O42275). The data set can be described thus: Cholinesterase inhibition assay, AChE. The following applies: read-out: AChE inhibitory activity inhibition (%). The data set is classed as biochemical.
Chain of electric eel-derived AChE (eeAChE) (O42275 24-633): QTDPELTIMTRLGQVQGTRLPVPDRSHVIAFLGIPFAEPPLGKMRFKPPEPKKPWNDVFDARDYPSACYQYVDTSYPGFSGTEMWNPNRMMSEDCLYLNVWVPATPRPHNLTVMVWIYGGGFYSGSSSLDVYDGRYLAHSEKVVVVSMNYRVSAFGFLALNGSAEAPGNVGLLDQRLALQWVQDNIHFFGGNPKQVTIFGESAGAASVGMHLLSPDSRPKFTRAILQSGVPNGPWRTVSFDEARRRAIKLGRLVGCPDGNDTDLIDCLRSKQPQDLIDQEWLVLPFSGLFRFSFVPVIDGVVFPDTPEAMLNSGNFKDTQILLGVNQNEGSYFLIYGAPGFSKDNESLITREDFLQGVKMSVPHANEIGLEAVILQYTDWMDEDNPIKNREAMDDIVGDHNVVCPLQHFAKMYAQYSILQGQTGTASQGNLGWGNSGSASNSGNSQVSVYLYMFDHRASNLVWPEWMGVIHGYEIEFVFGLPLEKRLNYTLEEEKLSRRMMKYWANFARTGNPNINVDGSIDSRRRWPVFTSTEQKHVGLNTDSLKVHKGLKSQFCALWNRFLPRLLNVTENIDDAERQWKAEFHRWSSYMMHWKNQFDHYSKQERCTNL
Data set [3] has as its system SK-N-SH cells. The data set can be described thus: Neuroprotective effect on H2O2-induced decrease in cell viability. The data set is classed as cell-based. The following applies: Figure 5; H2O2-treated neurons, concentrations of 0.075–0.6 μM. An outline of the steps: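 Cells challenged with H2O2 and treated with test compound at 0.15 μM. Viability given as % of control, with control set at 100%. Recovery (%) is viability of compound-treated cells minus viability of H2O2-only cells. Data are mean ± SD, n = 3.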

Chain of equine serum-derived BuChE (eqBuChE) (P81908 whole entry): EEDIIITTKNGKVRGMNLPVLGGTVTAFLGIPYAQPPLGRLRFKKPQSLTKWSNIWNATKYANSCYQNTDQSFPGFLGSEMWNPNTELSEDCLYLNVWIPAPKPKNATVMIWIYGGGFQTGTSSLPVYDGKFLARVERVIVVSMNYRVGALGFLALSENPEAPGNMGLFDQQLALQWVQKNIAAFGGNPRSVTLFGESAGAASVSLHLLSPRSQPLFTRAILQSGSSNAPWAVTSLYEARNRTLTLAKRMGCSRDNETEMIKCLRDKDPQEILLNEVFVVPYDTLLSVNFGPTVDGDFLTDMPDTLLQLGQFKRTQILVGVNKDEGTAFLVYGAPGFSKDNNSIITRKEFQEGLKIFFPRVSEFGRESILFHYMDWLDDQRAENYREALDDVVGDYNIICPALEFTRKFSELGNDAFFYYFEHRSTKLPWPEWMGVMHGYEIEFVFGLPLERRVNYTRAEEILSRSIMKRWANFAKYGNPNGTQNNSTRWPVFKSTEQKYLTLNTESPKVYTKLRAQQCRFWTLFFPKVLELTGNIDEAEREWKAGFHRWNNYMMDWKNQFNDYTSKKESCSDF

By inhibition is commonly meant the change of the read-out against control, counted positive when it falls. For `COc1ccc2c3c1O[C@H]1C[C@@H](O)C=C[C@@]31CCN(C)C2` [galantamine], the inhibition at 10000 µM in data set [1] stood at 96.21 ± 0.18%.
Usually cell viability stands for the share of living cells, or the viability signal relative to a control. For the molecule `COC(=O)C1=CO[C@@H](O)[C@@H]2C(CO)=CC[C@H]12` [genipin 1, genipin], the inhibition at 10000 µM is 4.94 ± 0.05% in data set [2] and 2.42 ± 0.18% in data set [1]. The molecule also displayed a cell viability in data set [3] of more than 78%.
For the molecule `COC(=O)C1=CO[C@@H](O[C@@H]2O[C@H](CO)[C@@H](O)[C@H](O)[C@H]2O)[C@@H]2C(CO)=CC[C@H]12` [geniposide], the inhibition at 10000 µM in data set [2] came out at 0.73 ± 0.11%; in data set [1], 2.09 ± 0.18%.

Source of the values: PMC9301951 (ACS Omega, 2022).
